Measured values: ChEMBL document CHEMBL3867451, “Phenolic Metabolites of Dalea ornata Affect Both Survival and Motility of the Human Pathogenic Hookworm Ancylostoma ceylanicum” (J Nat Prod, 2016)

Legend:
Ancylostoma ceylanicum [1] = test: Anthelmintic activity against Ancylostoma ceylanicum isolated from infected Syrian hamster feces assessed as survival rate at 25 ug/ml measured on day 1 relative to control; type: functional; conditions: 24 h
Ancylostoma ceylanicum [2] = test: Anthelmintic activity against Ancylostoma ceylanicum isolated from infected Syrian hamster feces assessed as survival rate at 25 ug/ml measured on day 2 relative to control; type: functional; conditions: 48 h
Ancylostoma ceylanicum [3] = test: Anthelmintic activity against Ancylostoma ceylanicum isolated from infected Syrian hamster feces assessed as survival rate at 25 ug/ml measured on day 3 relative to control; type: functional; conditions: 72 h
Ancylostoma ceylanicum [4] = test: Anthelmintic activity against Ancylostoma ceylanicum isolated from infected Syrian hamster feces assessed as survival rate at 25 ug/ml measured on day 4 relative to control; type: functional; conditions: 96 h
Ancylostoma ceylanicum [5] = test: Anthelmintic activity against Ancylostoma ceylanicum isolated from infected Syrian hamster feces assessed as survival rate at 25 ug/ml measured on day 5 (reference value: >95%); type: functional; conditions: 120 h
[6] = Effect on Syrian hamster splenocytes proliferation assessed as stimulation index by BrdU-incorporation based colorimetric analysis; type: ADME, cell-based, Mesocricetus auratus; conditions: splenocyte
Outline: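 Hamster spleens dissociated through strainers, red cells lysed, cells washed in RPMI. Plated in triplicate at 10⁵ cells per well with several doses of compound. 1% DMSO served as negative control, concanavalin A as positive control. Proliferation read by colorimetric BrdU incorporation. Index is mean OD450 of compound wells divided by mean OD450 of medium plus 1% DMSO wells, with 1 meaning no effect.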

Ancylostoma ceylanicum [7] = test: Anthelmintic activity against Ancylostoma ceylanicum isolated from infected Syrian hamster feces assessed as mortality at 10 ug/ml measured on day 3 relative to control; type: functional; conditions: 72 h
[8] = Toxicity in po dosed rat; type: organism-based; conditions: in vivo
Ancylostoma ceylanicum [9] = test: Anthelmintic activity against Ancylostoma ceylanicum isolated from infected Syrian hamster feces assessed as motility at 25 ug/ml measured on day 5; type: functional
Outline: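 Adult worms from hamster intestine washed in RPMI with fungizone (25 μg/mL) and 20× pen/strep, held overnight at 37 °C, 5% CO2 in that medium plus 50% FBS. Compound added from DMSO stock to 1% DMSO final; 1% DMSO negative control. Motility scored on a 0–3 scale, worms stimulated by microscope light and heat and gentle manipulation.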

Compound	survival at 25 µg/mL (Ancylostoma ceylanicum [1]) [%]	survival at 25 µg/mL (Ancylostoma ceylanicum [2]) [%]	survival at 25 µg/mL (Ancylostoma ceylanicum [3]) [%]	survival at 25 µg/mL (Ancylostoma ceylanicum [4]) [%]	survival at 25 µg/mL (Ancylostoma ceylanicum [5]) [%]	Ratio [6]	mortality at 10 µg/mL (Ancylostoma ceylanicum [7]) [%]	LD50 [8] [mg/kg]	Activity (Ancylostoma ceylanicum [9]) [%]
CC(C)=CCC/C(C)=C/Cc1c(O)ccc2c1O[C@H](c1ccc(O)cc1O)CC2=O	100	100	100	100	93	0.8 to 1			
COc1cc2c(cc1OC)[C@]1(O)C(=O)c3ccc4c(c3O[C@@H]1CO2)C=CC(C)(C)O4 [TEPHROSIN]	77	3	0	0	0	0.8 to 1	100		
COc1cc2c(cc1OC)[C@@H]1C(=O)c3ccc4c(c3O[C@@H]1CO2)C=CC(C)(C)O4 [DEGUELIN]	100	50	40	0	0	0.8 to 1			
C=CC(C)(C)c1cc([C@@H]2CC(=O)c3ccc(O)c(CC=C(C)C)c3O2)c(O)cc1O	100	100	100	97	90	0.8 to 1			
COc1ccc2c(c1)O[C@@H]1c3ccc(O)cc3OC[C@H]21	100	100	100	100	100	0.8 to 1			
CC(C)=CCc1c(O)ccc2c1O[C@H](c1ccc(O)cc1O)CC2=O	100	100	90	80	80	0.8 to 1			
CC(C)=CCc1c(O)cc(O)c2c1O[C@H](c1ccc(O)cc1O)CC2=O [LEACHIANONE G]	100	97	93	93	87	0.8 to 1			
C=C(C)[C@H]1Cc2c(ccc3c2O[C@@H]2COc4cc(OC)c(OC)cc4[C@@H]2C3=O)O1 [ROTENONE]								132 to 1500	
C=CC(C)(C)c1cc([C@@H]2CC(=O)c3c(O)cc(O)c(CC=C(C)C)c3O2)c(O)cc1O	100	100	100	100	100	0.8 to 1			
Oc1ccc2c(c1)OC[C@@H]1c3cc4c(cc3O[C@H]21)OCO4 [(+)-MAACKIAIN]	100	93	83	80	73	1			80
CC(C)=CCc1c(O)c(O)cc2c1O[C@H](c1ccc(O)cc1)CC2=O	100	97	90	83	83	0.8			
